The source of these data is ChEMBL document CHEMBL4513216, “Probing the Open Global Health Chemical Diversity Library for Multistage-Active Starting Points for Next-Generation Antimalarials” (ACS Infect Dis, 2020).

A short description of the data set: Toxicity liver stage against HepG2, at 10uM. The format is cell-based. Also noted: test concentration 10 uM, cell line HepG2-A16-CD81EGFP. The conditions noted are these: human, HepG2-A16-CD81EGFP cells; read-out: INHIBITION
A digest of the protocol:
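Uninfected HepG2-A16-CD81EGFP cells, 3 × 10^3 per well, 1536-well, plated on prespotted compound at 10 μM final, parasite-free screening media added to match infected plates; puromycin 10 μM positive, DMSO 0.5% negative; run in parallel with 48 h PbLuc assay at 37 °C, 5% CO2; viability by CellTiter-Glo luminescence, normalized to controls.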
On to `NC(=O)c1ccc(OCCCN2C[C@H](C3CC3)[C@@H](N)C2)cc1`, for which the cytotoxicity at 10 µM is -0.517%. The same measure for `O=C(NC[C@H]1OC[C@@H](N(CC2CC2)CC2CC2)[C@@H]1O)Nc1ccccc1`: -2.62%; for `O=C(CCn1cc(Cl)cn1)Nc1ccc2c(c1)OCCO2`: -2.18%. Then `O=C(C1CCN(Cc2nc(-c3ccco3)no2)CC1)N1CCCC1`, with -3.4%; and `O=C1CCCN1CCc1noc(-c2ccc3[nH]cnc3c2)n1`, with 8.74%. For the compound `COCCn1ccc(=O)c(OCC(=O)Nc2cccc(OC)c2)c1C`, the cytotoxicity at 10 µM was -2.74%. Then `O=C1C(n2nnc(-c3cccs3)n2)CCN1CC(F)(F)F` (stereo not drawn), with -0.0198%; and `COc1ccc2oc(C(C)NC(=O)NCC(C)(C)C(N)=O)c(C)c2c1` (stereo not drawn), with -9.51%; and `Cc1cc(C2CCCCN2C(=O)CN2C(=O)OC(C)(C)C2=O)no1` (stereo not drawn), with 3.35%. The same measure for `CC(C)Oc1ccccc1C(=O)NCCc1nncn1C`: -7.71%; for `O=C(C1CCOCC1)N1CCO[C@H]2[C@H](OCc3ccncc3)CC[C@@H]21`: -2.53%. In the case of `Cc1nc(-c2nnc(SCC(=O)O)n2C(C)c2ccccc2)co1` (stereo not drawn), the cytotoxicity at 10 µM is -6.3%.

`CN1C(=O)CC(C(=O)O)C12CCN(Cc1ccc(Cl)c(Cl)c1)CC2` (stereo not drawn): the cytotoxicity at 10 µM is 2.12%. The same measure for `NC(=O)C1CCCN(c2ccc(CNC(=O)c3cc[nH]n3)cc2)C1` (stereo not drawn): -3.9%; for `CO[C@@H]1CC[C@H]2[C@H]1OCCN2C(=O)C1=CCCC1`: -6.34%; for `CC(C)c1nc(C2CCCN(C(=O)c3ccc4nccn4c3)C2)no1` (stereo not drawn): -0.0722%. The same measure for `CCn1cc(CNC(C)c2noc(-c3ccc(Cl)cc3)n2)cn1` (stereo not drawn): 3.63%. Regarding `CN1CCN(C(=O)c2cc3sccc3n2Cc2ccccc2Cl)CC1`, the cytotoxicity at 10 µM came to 2.3%.

`Cc1cc(NCCc2c(C)n[nH]c2C)nc(-c2cccnc2)n1`: the cytotoxicity at 10 µM was -0.355%. The same measure for `Cc1cc(-c2nn(C)c(Cl)c2CN2CC[C@@](O)(C3CCC3)[C@H](C)C2)no1`: -7.23%; for `CCc1cc(N(C)CCCO)n2nccc2n1`: 1.77%; for `c1cncc(-c2cccc(-c3ccn(CCN4CCCCC4)n3)c2)c1`: 2.54%.

As for `CSCC(=O)NS(=O)(=O)c1ccc2c(c1)OCCO2`, the cytotoxicity at 10 µM was -9.69%. The same measure for `COCC1CN(Cc2ccoc2)Cc2cn(C)nc21` (stereo not drawn): 7.55%; for `Cc1c(C)n2c(SCC(=O)N3CCOCC3)nnc2[nH]c1=O`: 3.26%.

Turning to `O=C(NC[C@]12COC[C@H]1CN(Cc1cccnc1)C2)c1ccno1`, the cytotoxicity at 10 µM is 4.35%. Then `O=C(Cn1c(=O)n(Cc2ccco2)c2ncccc21)NC1CC1`, with -6.33%; and `c1cc2c(cc1C1(CNC3=NCCN3)CCCC1)OCCO2`, with 11%. The same measure for `N[C@H]1CN(S(=O)(=O)N2CCCC2)C[C@@H]1c1ccccc1`: 6.86%; for `O=C1NC(=O)c2c3c(nc(O)c21)CCCC3`: -4.69%; for `O=C1NCC2(CCCN(C(=O)c3ccc4c(c3)OCCO4)CC2)O1` (stereo not drawn): -9.35%. Then `O=C(NS(=O)(=O)c1ccccc1C(F)(F)F)c1cccc2c1OCCO2`, with 5.56%; and `COC1CCN(C(=O)CCn2cccn2)CC1`, with -13.4%. As for `CC(C)c1noc(CCNC(=O)NCC2COc3ccccc3O2)n1` (stereo not drawn), the cytotoxicity at 10 µM is 1.03%. Then `CCS(=O)(=O)c1ccccc1N1CCC(NC(=O)NC2CCCC2)CC1`, with -16%; and `Cc1nc[nH]c1C(=O)NCc1cccnc1N(C)C1CCCCC1`, with -4.12%; and `CCN(CC)CC[C@H]1CN(C(=O)NC2CCCCC2)CC[C@H]1CC(=O)O`, with 7.77%. The same measure for `O=C(c1ccncc1)N1CCC2(CC1)CCN(Cc1ccccn1)C2=O`: -3.18%.
